The results in this text go back to ChEMBL document CHEMBL1124212, “Synthesis of novel 3-substituted beta-carbolines as benzodiazepine receptor ligands: probing the benzodiazepine receptor pharmacophore” (J Med Chem, 1988).

Experiment [1] has as its target GABA-A receptor; anion channel. Kind of experiment: In vitro inhibition of binding to the benzodiazepine receptor in rat cerebral cortical membrane using [3H]diazepam as radioligand. It is filed as cell membranes. The gist of the method: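 Rat cerebral cortex homogenized in 50 mM Tris-HCl, pH 7.4, spun at 20000g for 20 min at 4 °C, and washed three times. Nonspecific binding was measured with 10 μM flunitrazepam (final). IC50 was estimated from Hill plots.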

The species entered for another experiment is Rattus norvegicus. Kind of experiment: In vitro inhibition of [3H]diazepam binding to GABA-A benzodiazepine receptor of rat cerebral cortical membrane. In a few lines:
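Rat cerebral cortex homogenized in 50 mM Tris-HCl, pH 7.4, spun at 20000g for 20 min at 4 °C, and washed three times. […] Nonspecific binding was measured with 10 μM flunitrazepam (final). IC50 was estimated from Hill plots.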

Experiment [2] concerns Mus musculus. Kind of experiment: Proconvulsant effect on mice 15 min after ip administration of a 20 mg/kg dose. It is filed as functional. Particulars: route intraperitoneal. The gist of the method: (§1)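 Adult male mice (~25 g) were given drug ip in vehicle (20% diluted Emulphor in saline). They were challenged with pentylenetetrazole (40 mg/kg ip, in water) 15 or 120 min later. Animals were watched for 15 min for clonic-tonic convulsions, scored as % of animals convulsing, with at least 10 animals per dose.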

Experiment [3] relates to Mus musculus. As to the kind of experiment: Proconvulsant effect on mice 120 min after ip administration of a 10 mg/kg dose. Particulars: route intraperitoneal. The class given is functional. The gist of the method: as §1
Experiment [4] has as its system Mus musculus. Kind of experiment: Proconvulsant effect on mice 15 min after ip administration of a 10 mg/kg dose. The settings on record: route intraperitoneal. It is filed as functional. The gist of the method: (§2)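 Adult male mice (~25 g) given test drug or vehicle (0.1 mL of 20% diluted Emulphor in saline) ip at the stated dose, then challenged 15 or 120 min later with pentylenetetrazole 40 mg/kg ip (in water). Animals watched 15 min after PTZ for clonic-tonic convulsions; % convulsing recorded; at least 10 animals per dose.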

For experiment [5], the system named is Mus musculus. As to the kind of experiment: Proconvulsant effect on mice 15 min after ip administration of a 2.5 mg/kg dose. The class given is functional. The settings on record: route intraperitoneal. In a few lines:
as §1

Experiment [6] has as its system Mus musculus. Kind of experiment: Proconvulsant effect on mice 15 min after ip administration of at 1.25 mg/kg dose. The class given is functional. Particulars: route intraperitoneal. In a few lines:
as §1

Experiment [7] relates to Mus musculus. As to the kind of experiment: Proconvulsant effect on mice 15 min after ip administration of a 5 mg/kg dose. The settings on record: route intraperitoneal. The class given is functional. The gist of the method: as §1
Experiment [8] relates to Mus musculus. As to the kind of experiment: Proconvulsant effect on mice 120 min after ip administration of a 25 mg/kg dose. It is filed as functional. Particulars: route intraperitoneal. The gist of the method: as §2
The subject of experiment [9] is Mus musculus. As to the kind of experiment: Proconvulsant effect on mice 15 min after ip administration of a 25 mg/kg dose. It is filed as functional. The settings on record: route intraperitoneal. The gist of the method:
as §2

For orientation: IC50 means the concentration needed to halve the response being measured. A high value points to a need for much substance. Compound `COC(=O)c1cc2ccccc2cn1` came in with an IC50 in [1] of 13200 nM.

With `S=C=Nc1cc2c3ccccc3nc-2c[nH]1`, the IC50 in experiment [1] was 8 nM.

`Oc1cc2c3ccccc3nc-2c[nH]1` gave an IC50 in experiment [1] of 4000 nM.

In experiment [1], `COC(=O)c1cc2c3ccccc3n(C)c2cn1` gave an IC50 of over 50000 nM.

Usually IC30 stands for the concentration needed for an effect of 30%. Read a high IC30 as weaker potency. Regarding `c1ccc(CNc2cc3c(cn2)[nH]c2ccccc23)cc1`, in the experiment filed under Rattus norvegicus, the IC30 came to 1280 nM.

Take `Cn1c2ccccc2c2c3[nH]c4ccccc4c3ncc21`: the IC50 in experiment [1] was 1160 nM.

For `COc1cc2c(cn1)[nH]c1ccccc12`, the IC50 in [1] is 124 nM.

On to `O=[N+]([O-])c1cc2c3ccccc3nc-2c[nH]1`, for which, in [1], the IC50 amounted to 125 nM.

On to `CCCOc1cc2c(cn1)[nH]c1ccccc12`, for which the IC50 in experiment [1] was determined as 11 nM.

Compound `Clc1cc2c(cn1)[nH]c1ccccc12` had an IC50 in [1] of 45 nM.

In [1], `CCOC(=O)c1cc2c(cn1)sc1ccccc12` showed an IC50 of 980 nM.

In turn, `c1ccc2c(c1)[nH]c1c2ccc2[nH]c3ccccc3c21` came in with an IC50 in [1] of 1920 nM.

In the case of `COC(=O)c1cc2c(cn1)[nH]c1ccccc12` [BETA-CCM], the IC50 in experiment [1] was 5 nM.

Compound `c1ccc2c(c1)[nH]c1cnccc12` [NORHARMANE] displayed an IC50 in experiment [1] of 1620 nM.

As to `CCOc1cc2c(cn1)[nH]c1ccccc12`, the Convulsion with Mus musculus [2] came to 100%; with Mus musculus [3] it was 60%; in the experiment on Mus musculus [4] it was 84%; in the experiment with Mus musculus [5], 40%; in the experiment on Mus musculus [6], 30%; in the experiment with Mus musculus [7], 50%. This compound also had an IC50 in [1] of 24 nM.

`CCOC(=O)c1cc2c(cn1)[nH]c1ccccc12`: the Convulsion is 33% with Mus musculus [4], 30% in the experiment with Mus musculus [8] and 96% in the experiment with Mus musculus [9].
